Measurements taken from PubChem BioAssay AID488937 (Broad Institute, 2010).
Inconclusive results are not listed. Unmarked numbers belong to inactive results.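 How the source made its calls: active means compounds whose fitted half-maximal growth inhibition dose is no more than ten times the top tested dose; inconclusive means flat curve inhibiting 30 to 70%, or poor curve fit; inactive means flat within 30%, weaker potency, or rising signal.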

test: Candida albicans growth inhibition, agent alone, dose response, counter-screen for reversing antifungal drug resistance, CaCi-2 strain, dry powder, set 3 (AID 488937); conditions: C. albicans CaCi-2 growth, Alamar Blue fluorescence, 48 h; series mostly up to 26 µM; activity change, negative = inhibition: at the top concentration
In short: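 Material: Candida albicans strain CaCi-2 yeast, fluconazole absent. Amount: inoculum A600 0.00015. Buffer or medium: RPMI medium without fluconazole. Times: 48 h growth at 37 °C, dye 2 h. Technique: Alamar Blue fluorescence in RFU[…]. Read-out basis: relative yeast growth by fluorescence. Controls: geldanamycin positive control.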

Row | Structure (SMILES) | activity change, negative = inhibition [%]
1 | O=C(c1ccc(F)cc1)N1CCN(c2ccccn2)CC1 | -4.39
2 | N#Cc1ccc(C(=O)N2CCN(c3ccccn3)CC2)cc1 | -6.52
3 | Cc1ccnc(N2CCN(C(=O)c3ccc(Cl)cc3)CC2)c1 | -5.16
4 | COCCC(=O)N1CCN(c2ccccn2)CC1 | -10.3
5 | Cc1cccc(N2CCN(C(=O)c3ccc(Cl)cc3)CC2)n1 | -16.8
6 | Cc1ccc(N2CCN(C(=O)c3ccc(Cl)cc3)CC2)nc1 | -27.7
7 | N#Cc1cccnc1N1CCN(C(=O)c2ccc(Cl)cc2)CC1 | -4.97
8 | O=C(c1ccc(Cl)cc1)N1CCN(c2ccc(C(F)(F)F)cn2)CC1 | -1.49
9 | Cn1ccnc1N1CCN(C(=O)c2ccc(Cl)cc2)CC1 | -14
10 | O=C(c1ccc(Cl)cc1)N1CCN(c2cnccn2)CC1 | -13.9
11 | O=C(c1ccccc1Cl)N1CCN(c2ccccn2)CC1 | -25.8
12 | COc1cccnc1N1CCN(C(=O)c2ccc(Cl)cc2)CC1 | -3.13
13 | O=C(c1ccc(Cl)cc1)N1CCN(c2nc3ccccc3s2)CC1 | -1.53
14 | O=C(c1ccc(Cl)cc1)N1CCN(c2nccs2)CC1 | -6.15
15 | O=C(c1ccc(Cl)cc1)N1CCN(c2ncccn2)CC1 | 2.79
16 | O=C(c1ccc(Cl)cc1)N1CCN(c2cccc(C(F)(F)F)n2)CC1 | -5.42
17 | Cc1ccc(N2CCN(C(=O)c3ccc(Cl)cc3)CC2)nn1 | -7.26
18 | CC(C)C(=O)N1CCN(c2ccccn2)CC1 | -24.5
19 | COc1ccc(C(=O)N2CCN(c3ccccn3)CC2)cc1 | -9.02
20 | Cc1ccc(C(=O)N2CCN(c3ccccn3)CC2)cc1 | -9.55
21 | O=C(c1ccc(Cl)cc1)N1CCN(c2nc3ccccc3o2)CC1 | -31.6
22 | CCCCC(=O)N1CCN(c2ccccn2)CC1 | -20.4
23 | O=C(c1ccccc1)N1CCN(c2ccccn2)CC1 | -14
